Reference: PMC4103641 (Bioscience and Microflora, 2011)
Marks after values point to notes of the source that are not given here. Blank lines part the entries; values can stand above or below the molecule they belong to.

Assays:
[1] = Metabolism of isoflavones by homogenate of germfree mouse small intestine; type: in vitro ADME; conditions: for Aglycone detected after incubation against compound added / Glycoside detected after incubation against compound added: 3 days; for Hydrolysis by homogenate of germfree mouse small intestine (in words): without bacterial activity; for Metabolized by incubation with germfree mouse small intestine (in words): 3 days anaerobically, both pH 5.0 and 7.4
How it was run: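 Upper small intestine from 14-week-old male germfree BALB/cA mice, homogenised anaerobically in 9 volumes BHI broth at pH 7.4 or 5.0. Test compound added from 5 mmol/l DMSO stock. Flavone internal standard added, then 5 extractions with equal-volume butanol, redissolved in 50% ethanol. Reversed-phase ODS HPLC (30 °C, acetonitrile/water/acetic acid gradient) with 260 nm diode-array detection. Values are % detected versus added.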

human fecal suspension = experiment: Metabolism of isoflavones by human fecal suspensions; type: in vitro ADME; conditions: for 6HG detected after incubation / 6HGDG detected after incubation: substrate 6HGDG; for Daidzein detected after incubation: substrate Daidzein; for Genistein detected after incubation: substrate Genistein; for Glycitein detected after incubation: substrate Glycitein; for Tectorigenin detected after incubation: substrate Tectorigenin

Aglycone detected after incubation against compound added ([1]; pH 5.0): 0.0%
Glycoside detected after incubation against compound added ([1]; pH 5.0): 99.4%
Aglycone detected after incubation against compound added ([1]; pH 7.4): 0.0%
Glycoside detected after incubation against compound added ([1]; pH 7.4): 106.2^a %
Hydrolysis by homogenate of germfree mouse small intestine (in words) [1]: not hydrolyzed
Metabolism by human fecal bacteria (in words) (human fecal suspension; incubation for 3 days): completely metabolized
Metabolism by human fecal bacteria (in words) (human fecal suspension; incubation for 3 days, listed as 6-hydroxygenistein 6,7-di-O-glucoside): highly metabolized
6HGDG metabolized to its aglycone, 6HG (human fecal suspension; six out of 10 samples): 9 to 56%
6HG detected after incubation (human fecal suspension; Mix, mixture of 10 samples): 0.0%
6HGDG detected after incubation (human fecal suspension; Mix, mixture of 10 samples): 0.0%
6HG detected after incubation (human fecal suspension; fecal sample no. 1): 55.8%
6HGDG detected after incubation (human fecal suspension; fecal sample no. 1): 0.0^a %
6HG detected after incubation (human fecal suspension; fecal sample no. 2): 40.8%
6HGDG detected after incubation (human fecal suspension; fecal sample no. 2): 0.0%
6HG detected after incubation (human fecal suspension; fecal sample no. 3): 26.6%
6HGDG detected after incubation (human fecal suspension; fecal sample no. 3): 0.0%
6HG detected after incubation (human fecal suspension; fecal sample no. 4): 28.4%
6HGDG detected after incubation (human fecal suspension; fecal sample no. 4): 0.0%
6HG detected after incubation (human fecal suspension; fecal sample no. 5): 18.4%
6HGDG detected after incubation (human fecal suspension; fecal sample no. 5): 0.0%
6HG detected after incubation (human fecal suspension; fecal sample no. 6): 8.7%
6HGDG detected after incubation (human fecal suspension; fecal sample no. 6): 0.0%
6HG detected after incubation (human fecal suspension; fecal sample no. 7): 0.0%
6HGDG detected after incubation (human fecal suspension; fecal sample no. 7): 0.0%
6HG detected after incubation (human fecal suspension; fecal sample no. 8): 0.0%
6HGDG detected after incubation (human fecal suspension; fecal sample no. 8): 0.0%
6HG detected after incubation (human fecal suspension; fecal sample no. 9): 0.0%
6HGDG detected after incubation (human fecal suspension; fecal sample no. 9): 0.0%
6HG detected after incubation (human fecal suspension; fecal sample no. 10): 0.0%
6HGDG detected after incubation (human fecal suspension; fecal sample no. 10): 0.0%
SMILES: O=c1c(-c2ccc(O)cc2)coc2cc(O[C@@H]3O[C@H](CO)[C@@H](O)[C@H](O)[C@H]3O)c(O[C@@H]3O[C@H](CO)[C@@H](O)[C@H](O)[C@H]3O)c(O)c12 [6HGDG, 6-hydroxygenistein 6,7-di-O-glucoside]

Detected intact after incubation ([1]; aglycone-form substrate): More than 95%
Daidzein detected after incubation (human fecal suspension; Mix, mixture of 10 samples): 30.1%
Daidzein detected after incubation (human fecal suspension; fecal sample no. 1): 84.5%
Daidzein detected after incubation (human fecal suspension; fecal sample no. 2): 90.8%
Daidzein detected after incubation (human fecal suspension; fecal sample no. 3): 60.3%
Daidzein detected after incubation (human fecal suspension; fecal sample no. 4): 96.4%
Daidzein detected after incubation (human fecal suspension; fecal sample no. 5): 8.0%
Daidzein detected after incubation (human fecal suspension; fecal sample no. 6): 0.0%
Daidzein detected after incubation (human fecal suspension; fecal sample no. 7): 62.6%
Daidzein detected after incubation (human fecal suspension; fecal sample no. 8): 13.9%
Daidzein detected after incubation (human fecal suspension; fecal sample no. 9): 81.4%
Daidzein detected after incubation (human fecal suspension; fecal sample no. 10): 8.4%
SMILES: O=c1c(-c2ccc(O)cc2)coc2cc(O)ccc12 [Daidzein, daidzein]

Detected intact after incubation ([1]; aglycone-form substrate): More than 95%
Detected as intact substrate (human fecal suspension; 1 sample): 70%
Substrate metabolized (human fecal suspension; 1 sample, incubation for 3 days): 94%
Found intact (human fecal suspension; 2 samples): more than 90%
Metabolites detected, including 6HG and equol (in words) (human fecal suspension; any incubates): No metabolites
Substrate metabolized (in words) (human fecal suspension; mixed human feces): completely
Genistein detected after incubation (human fecal suspension; Mix, mixture of 10 samples): 0.0%
Genistein detected after incubation (human fecal suspension; fecal sample no. 1): 70.9%
Genistein detected after incubation (human fecal suspension; fecal sample no. 2): 91.2%
Genistein detected after incubation (human fecal suspension; fecal sample no. 3): 99.0%
Genistein detected after incubation (human fecal suspension; fecal sample no. 4): 5.9%
Genistein detected after incubation (human fecal suspension; fecal sample no. 5): 0.0%
Genistein detected after incubation (human fecal suspension; fecal sample no. 6): 0.0%
Genistein detected after incubation (human fecal suspension; fecal sample no. 7): 0.0%
Genistein detected after incubation (human fecal suspension; fecal sample no. 8): 0.0%
Genistein detected after incubation (human fecal suspension; fecal sample no. 9): 0.0%
Genistein detected after incubation (human fecal suspension; fecal sample no. 10): 0.0%
SMILES: O=c1c(-c2ccc(O)cc2)coc2cc(O)cc(O)c12 [Genistein]

Metabolized by incubation with germfree mouse small intestine (in words) [1]: completely metabolized
Glycoside detected after incubation against compound added ([1]; pH 5.0): 0.0%
Glycoside detected after incubation against compound added ([1]; pH 7.4): 0.0%
Hydrolysis by homogenate of germfree mouse small intestine (in words) [1]: highly hydrolyzed
SMILES: O=c1c(-c2ccc(O)cc2)coc2cc(O[C@@H]3O[C@H](CO)[C@@H](O)[C@H](O)[C@H]3O)cc(O)c12 [Genistin]

Substrate added that was resolved (in words) ([1]; aglycone-form substrate): about a half
Substrate metabolized (human fecal suspension; all fecal samples including the mixed sample): At least 75%
Glycitein detected after incubation (human fecal suspension; Mix, mixture of 10 samples): 8.0%
Glycitein detected after incubation (human fecal suspension; fecal sample no. 1): 24.6^a %
Glycitein detected after incubation (human fecal suspension; fecal sample no. 2): 17.5%
Glycitein detected after incubation (human fecal suspension; fecal sample no. 3): 2.7%
Glycitein detected after incubation (human fecal suspension; fecal sample no. 4): 10.7%
Glycitein detected after incubation (human fecal suspension; fecal sample no. 5): 7.1%
Glycitein detected after incubation (human fecal suspension; fecal sample no. 6): 0.0%
Glycitein detected after incubation (human fecal suspension; fecal sample no. 7): 12.2%
Glycitein detected after incubation (human fecal suspension; fecal sample no. 8): 3.2%
Glycitein detected after incubation (human fecal suspension; fecal sample no. 9): 0.0%
Glycitein detected after incubation (human fecal suspension; fecal sample no. 10): 5.6%
SMILES: COc1cc2c(=O)c(-c3ccc(O)cc3)coc2cc1O [Glycitein, glycitein]

Glycitin metabolized detected as glycitein [1]: about 65%
Metabolized by incubation with germfree mouse small intestine (in words) [1]: completely metabolized
Aglycone detected after incubation against compound added ([1]; pH 5.0): 65.5%
Glycoside detected after incubation against compound added ([1]; pH 5.0): 0.0%
Aglycone detected after incubation against compound added ([1]; pH 7.4): 62.1%
Glycoside detected after incubation against compound added ([1]; pH 7.4): 0.0%
Hydrolysis by homogenate of germfree mouse small intestine (in words) [1]: highly hydrolyzed
SMILES: COc1cc2c(=O)c(-c3ccc(O)cc3)coc2cc1O[C@@H]1O[C@H](CO)[C@@H](O)[C@H](O)[C@H]1O [Glycitin, glycitin]

Substrate metabolized ([1]; pH 5.0): More than 95%
Aglycone detected after incubation against compound added ([1]; pH 5.0): 97.1%
Glycoside detected after incubation against compound added ([1]; pH 5.0): 4.9%
Substrate metabolized ([1]; pH 7.4): 40%
Aglycone detected after incubation against compound added ([1]; pH 7.4): 43.7%
Glycoside detected after incubation against compound added ([1]; pH 7.4): 60.7%
Hydrolysis by homogenate of germfree mouse small intestine (in words) [1]: highly hydrolyzed
SMILES: COc1c(O[C@@H]2O[C@H](CO[C@@H]3OC[C@@H](O)[C@H](O)[C@H]3O)[C@@H](O)[C@H](O)[C@H]2O)cc2occ(-c3ccc(O)cc3)c(=O)c2c1O [TGXG, Tectorigenin 7-O-xylosylglucoside]

Metabolized by incubation with germfree mouse small intestine (in words) [1]: completely metabolized
Glycoside detected after incubation against compound added ([1]; pH 5.0): 0.0%
Glycoside detected after incubation against compound added ([1]; pH 7.4): 0.0%
Hydrolysis by homogenate of germfree mouse small intestine (in words) [1]: highly hydrolyzed
SMILES: COc1c(O[C@@H]2O[C@H](CO)[C@@H](O)[C@H](O)[C@H]2O)cc2occ(-c3ccc(O)cc3)c(=O)c2c1O [Tectoridin, tectoridin]

Detected intact after incubation ([1]; aglycone-form substrate): More than 95%
Substrate metabolized (in words) (human fecal suspension; 1 fecal sample): about half
Substrate metabolized (in words) (human fecal suspension; 8 of 10 fecal samples): metabolized completely
Metabolite detected (in words) (human fecal suspension; mixed human feces): no metabolite was detected
Substrate metabolized (in words) (human fecal suspension; mixed human feces): completely
Tectorigenin detected after incubation (human fecal suspension; Mix, mixture of 10 samples): 0.0%
Tectorigenin detected after incubation (human fecal suspension; fecal sample no. 1): 53.5%
Tectorigenin detected after incubation (human fecal suspension; fecal sample no. 2): 2.6%
Tectorigenin detected after incubation (human fecal suspension; fecal sample no. 3): 0.0%
Tectorigenin detected after incubation (human fecal suspension; fecal sample no. 4): 0.0%
Tectorigenin detected after incubation (human fecal suspension; fecal sample no. 5): 0.0%
Tectorigenin detected after incubation (human fecal suspension; fecal sample no. 6): 0.0%
Tectorigenin detected after incubation (human fecal suspension; fecal sample no. 7): 0.0%
Tectorigenin detected after incubation (human fecal suspension; fecal sample no. 8): 0.0%
Tectorigenin detected after incubation (human fecal suspension; fecal sample no. 9): 0.0%
Tectorigenin detected after incubation (human fecal suspension; fecal sample no. 10): 0.0%
SMILES: COc1c(O)cc2occ(-c3ccc(O)cc3)c(=O)c2c1O [Tectorigenin, tectorigenin]
